zfTRPN1 agonist – zebrafish TRPN1 (NompC) channel agonism; activation, % at 3 µM; 220,000 compounds, 0.18% hits; HEK293 zebrafish TRPN1-YFP, Fluo-8 calcium fluorescence; 100% = response to 87 µM carbachol;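 active = activation above its plate's cutoff, the mean activation of test wells on that plate plus 3 SD, cut at about 19% in these data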;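 also: 0% = DMSO alone and 100% = 87 µM carbachol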
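Assay system: Zebrafish TRPN1-YFP in HEK293 cells | Incubation: Dye loading 1 h at 37 °C, then 30 min room temperature | Measured by: Kinetic Fluo-8 fluorescence, ex 470-495, em 515-575 nm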
OXTR ag – agonists of human oxytocin receptor. P30559. CHO-OTR cells, Fluo-8 calcium fluorescence; normalized: DMSO 0%, oxytocin 100%. activation, % at 3 µM. 320,000 compounds, 0.32% hits. AID 2435;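 active = activation above the mean of all tested compounds plus 3 SD, cutoff set per screening run, cut at about 20% in these data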;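 also: peak over basal fluorescence ratio from a 100 s FLIPR kinetic read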
Target sequence (P30559 whole entry, looked up): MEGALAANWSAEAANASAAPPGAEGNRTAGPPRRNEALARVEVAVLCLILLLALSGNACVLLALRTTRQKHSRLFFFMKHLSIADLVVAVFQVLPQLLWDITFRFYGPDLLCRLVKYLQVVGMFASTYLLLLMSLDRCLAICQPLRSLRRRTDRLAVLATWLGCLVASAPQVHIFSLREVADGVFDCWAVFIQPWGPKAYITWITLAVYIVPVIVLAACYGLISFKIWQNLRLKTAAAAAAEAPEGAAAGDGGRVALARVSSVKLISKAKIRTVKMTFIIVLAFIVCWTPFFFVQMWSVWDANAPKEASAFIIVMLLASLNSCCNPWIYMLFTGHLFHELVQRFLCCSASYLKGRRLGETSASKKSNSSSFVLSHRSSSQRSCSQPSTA
OXTR potentiate – potentiators of human oxytocin receptor; AID 2445; activation, % at 3 µM; CHO-OTR cells, Fluo-8 calcium fluorescence, potentiator mode; 0% = oxytocin EC15, 100% = EC100; 320,000 compounds, 0.061% hits; P30559;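 active = activation above that plate's cutoff, the mean activation of tested compounds plus 3 SD, cut at about 6.6% in these data, passing the limit was not always enough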;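 also: 100% uses oxytocin at 75 nM as the full agonist control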
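Measured by – Fluo-8 calcium dye fluorescence · Test system – human OTR in CHO cells · Dosing – one concentration, 3.0 µM compound · Controls – EC15 oxytocin alone as 0%, 75 nM oxytocin as 100% · Evaluation – normalized max/min fluorescence ratio, % activation · Timing – 6 min pre-incubation, 100 s read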
V1R ag counter – V1a receptor agonism, counter-screen for OXTR agonists; 320,000 compounds, 0.25% hits; CHO-V1R cells, Fluo-8 calcium fluorescence, agonist mode; 0% DMSO, 100% 3 nM vasopressin; activation, % at 3 µM; P37288;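 active = activation above the mean activation of all tested compounds plus 3 SD, per screening run, cut at about 20% in these data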;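 also: signal is peak over basal fluorescence ratio across a 100 second FLIPR read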
TRPML3 agonist – agonists of human TRPML3 channel | HEK293 TRPML3-YFP, Fluo-8 calcium fluorescence; 100% = the carbachol control signal | 220,000 compounds, 0.29% hits | AID 1448 | activation, % at 3 µM;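 active = activation above its plate's cutoff, the mean activation of the plate's test wells plus 3 SD, cut at about 12% in these data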;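 also: 0% = DMSO only wells and 100% = carbachol wells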
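Material: TRPML3-YFP stable HEK293 cells | Dosing: One concentration, 3 µM nominal, 0.3% DMSO | Timing: 125 s total fluorescence read per well | Technique: Fluo-8 calcium dye fluorescence, ex 470-495, em 515-575 nm | Measure: Percent activation from peak-to-basal fluorescence ratio, scaled between DMSO and carbachol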
OXTR ag confirm – confirmation of human oxytocin receptor agonists | AID 434963 | activation, % at 3 µM | shares compounds with OXTR ag | CHO-OTR cells, Fluo-8 calcium fluorescence, agonist | 390 compounds, 20% hits;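 active = mean activation above about 20% derived from the earlier single-dose screen, limit read from the data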;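 also: peak over minimum fluorescence ratio per well during a 100 second FLIPR read; 0% = DMSO alone and 100% = oxytocin high control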
V1aR counter 3x – V1R agonism in triplicate, counter-screen for OXTR agonists | activation, % at 3 µM | 390 compounds, 10% hits | CHO-V1R cells, Fluo-8 calcium fluorescence, agonist | shares compounds with OXTR ag | AID 434991;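 active = mean activation over triplicate exceeds the hit threshold set in the earlier primary screen, cut at about 20% in these data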;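 also: peak over basal fluorescence ratio within a 100 second read; 0% = DMSO alone and 100% = 3 nM vasopressin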
* hit, by the source's call; . = no result shown; ! = repeats disagree. Compounds with a hit are over-represented: about 0.58% of the library has one in this group of screens.

SMILES | zfTRPN1 agonist | OXTR ag | OXTR potentiate | V1R ag counter | TRPML3 agonist | OXTR ag confirm | V1aR counter 3x
COc1ccc(CN(C)c2ccc(S(=O)(=O)N3CCN(C)CC3)cc2[N+](=O)[O-])cc1OC | . | 26* | -12 | 11 | . | 15 | 12
CC(NCc1ccc(-c2ccccc2)cc1)C(O)c1ccccc1 (stereo not drawn) | 0 | 23* | -6 | 12 | 1 | 3 | 4
Brc1ccc2[nH]c3c(N4CCc5ccccc5C4)ncnc3c2c1 | 4 | 24* | -21 | 10 | 2 | 7 | 8
O=C(CCN1CCN(Cc2ccccc2)CC1)Nc1ccc(OCc2ccccc2)cc1 | 3 | 22* | -12 | 15 | 3 | 11 | 8
Nc1c(C(=O)NCc2ccccc2)nnn1Cc1ccccc1 | 0 | 2 | -7 | 4 | 0 | . | .
Cc1ccc(S(=O)(=O)Nc2ccc(C(=O)N3CCCC3)cc2)cc1 | . | 0 | -4 | 1 | . | . | .
O=C(NCC1CCN(Cc2cccc(Cl)c2)CC1)Nc1ccc(Cl)cc1 | . | 23* | -21 | 19 | . | 5 | 6
COc1cccc2c1C(=O)c1c(O)c3c(c(O)c1C2=O)C[C@@](O)(C(=O)CO)C[C@@H]3O[C@H]1C[C@H](N)[C@@H](O)[C@H](C)O1 | . | 23* | -12 | 18 | . | 11 | 20
Cc1nn(-c2ccccc2)c(N)c1Sc1cccc([N+](=O)[O-])c1 | 3 | -1 | -12 | 2 | 0 | . | .
Cc1nc(SCC(=O)Nc2c(C)nn(C)c2C)c2cnn(-c3ccccc3)c2n1 | 1 | 23* | -17 | 6 | 0 | 7 | 8
CCOC(=O)c1sc(NC(=O)CSc2n[nH]c(-c3ccncc3)n2)c(C#N)c1C | 9 | 18 | -20 | 10 | 2 | . | .
COc1ccc(CNc2ncnc3c2[nH]c2ccccc23)cc1 | 15 | 26* | -16 | 16 | 11 | 22* | 18
COc1ccc(-c2[nH]ncc2CNCCn2cccn2)c(F)c1 | -1 | 1 | -2 | 0 | 1 | . | .
Cc1ccc2c(c1)cc1c(=O)n(CC(=O)NCc3ccccn3)nc(C)n12 | . | 0 | -5 | 0 | . | . | .
CC(OC(=O)/C(C#N)=C/c1ccc(N(C)C)cc1)C(=O)N(C)c1ccccc1 (stereo not drawn) | . | 11 | -21 | 16 | . | . | .
CCCCNC(=O)CCCn1c(=S)[nH]c2cc3c(cc2c1=O)OCO3 | 1 | 22* | -2 | -2 | 1 | -1 | 0
COc1cc(/C=C2\S/C(=N/S(=O)(=O)c3ccc(C)cc3)NC2=O)c([N+](=O)[O-])cc1OC | 1 | -1 | 1 | -1 | 0 | . | .
CCCc1nnc(N2C(=O)c3cccc4cccc(c34)C2=O)s1 | -1 | -3 | -6 | -1 | 0 | . | .
CC1(C)CC(NCCN2CCN(C3=CC(=C(C#N)C#N)CC(C)(C)C3)CC2)=CC(=C(C#N)C#N)C1 | 1 | -1 | -5 | -1 | 1 | . | .
O=C1CNC(=O)/C(=C\c2ccccc2)N1 | . | 1 | -1 | 1 | . | . | .
CN(c1ccccc1)S(=O)(=O)c1cccc2ccccc12 | . | -2 | -13 | 0 | . | . | .
CC(C)CCOP(=O)(c1ccc(N(C)C)cc1)C(O)c1ccc(Cl)cc1Cl (stereo not drawn) | . | 1 | -21 | 2 | . | . | .
N#C/C(=C\c1ccc(N2CCOCC2)o1)C(=O)NCCc1ccccc1 | 26* | 21* | -14 | 19 | 14* | 23* | 46*
COC(C(=O)Nc1ccc(S(=O)(=O)Nc2ccc(F)cc2)cc1)c1ccccc1 (stereo not drawn) | 15 | 20* | -10 | 16 | 6 | 23* | 14
CC1(c2ccc([N+](=O)[O-])cc2)NC(=O)N(CC(=O)Nc2cccnc2Cl)C1=O (stereo not drawn) | . | 21* | -15 | 18 | . | 8 | 9
SMILES | zfTRPN1 agonist | OXTR ag | OXTR potentiate | V1R ag counter | TRPML3 agonist | OXTR ag confirm | V1aR counter 3x
CCCOc1ccc(C(=O)NNC(=S)NC(=O)c2cc(-c3ccc(Cl)cc3)nc3ccccc23)cc1 | -1 | 2 | -11 | 1 | 0 | . | .
COc1ccccc1C(=O)NNC(=S)NC(=O)c1cc(OC)c(OC)c(OC)c1 | 3 | 21* | -18 | 12 | 2 | 8 | 19
Fc1ccc2[nH]c3c(NCc4ccccc4)ncnc3c2c1 | . | 24* | -21 | 7 | . | 17 | 13
CC1CCCCC1NCC(=O)NCc1ccc(F)cc1 (stereo not drawn) | 2 | 0 | -3 | -1 | 0 | . | .
Cc1ccc2cc3c(N)[nH]nc3nc2c1 | 1 | 0 | -11 | -1 | 0 | . | .
COc1ccc(CCNCC(O)COc2cccc(Br)c2)cc1OC (stereo not drawn) | 2 | 0 | -4 | 1 | 2 | . | .
CCOC(=O)c1[nH]c(C)c(C(=O)N2CCN(c3ccc(OC)cc3)CC2)c1C | 0 | 1 | -17 | 3 | 1 | . | .
OCCC1CN(Cc2cc3c(cc2Cl)OCO3)CCN1Cc1ccccc1 (stereo not drawn) | 1 | 1 | -7 | 1 | 1 | . | .
COc1cc(/C=C/C(=O)OC(C)C(=O)Nc2c(C)n(C)n(-c3ccccc3)c2=O)ccc1O (stereo not drawn) | . | 0 | -8 | 0 | . | . | .
O=C(O)c1ccc(N/N=C/c2cn(Cc3ccc(F)cc3)c3ccccc23)cc1 | 1 | 21* | -17 | 20 | -1 | 10 | 7
Cc1ccsc1/C=N/NC(=O)c1nnn(-c2nonc2N)c1C(C)C | . | 22* | -14 | 5 | . | 0 | 1
Clc1cccc2c1Sc1ccccc1CC2N1CCNCC1 (stereo not drawn) | -1 | 22* | -7 | 16 | 1 | 8 | 5
Cc1cccc(CCN2C(Nc3ccccc3)=NC[C@@H]2CC(C)C)c1 | . | 21* | -19 | 16 | . | 16 | 21*
C=CCN1C=CC(=CC=C(C#N)C#N)C=C1 | 3 | 23* | -6 | 19 | 1 | 25* | 30*
CCCOc1ccc(-c2c(C(=O)N/N=C/c3ccc(C)o3)nnn2-c2nonc2N)cc1 | . | -1 | -1 | 4 | . | . | .
Cc1ccccc1OCC(=O)NNC(=O)c1cc(S(=O)(=O)N2CCOCC2)ccc1N1CCCC1 | . | 0 | -12 | -1 | . | . | .
O=C(O)c1ccc(N/N=C/c2ccc(-c3ccccc3Cl)o2)cc1 | 1 | 23* | -23 | 12 | 0 | 8 | 5
CC(=O)c1ccc(NC(=O)CN2CCCCCC2)cc1 | . | 21* | -7 | 1 | . | 1 | 0
Cc1cc(C(C)(C)C)cc(C)c1COC(=O)c1cccnc1 | . | -1 | 1 | 2 | . | . | .
O=C(N/N=C/c1sc2ccccc2c1O)c1ccccc1 | 6 | 21* | -15 | 11 | 6 | 30* | 48*

Screening results (PubChem)
